Here are results for ten molecules from ChEMBL document CHEMBL1121393, “Synthesis and biological activity of flavipucine analogues” (1980).

What all share (assay type): functional
In assay [1] the test system is Klebsiella aerogenes. Briefly: Tested in vitro for antibacterial activity against Aerobacter aerogenes. Summed up: (§1)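 MICs determined by twofold agar dilution in nutrient agar with 0.2% yeast extract. Organisms were inoculated onto the plates with a Steers multiple inoculator.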
Assay [2] deals with Aspergillus niger. Briefly: Tested for antifungal activity against Aspergillus niger.
Assay [3] concerns Bordetella bronchiseptica. The assay can be described thus: Tested in vitro for antibacterial activity against Bordetella bronchiseptica. Summed up: as §1
Assay [4] deals with Escherichia coli. The assay can be described thus: Tested in vitro for antibacterial activity against Escherichia coli. The method in brief:
as §1

Assay [5] deals with Klebsiella pneumoniae. Briefly: Tested in vitro for antibacterial activity against Klebsiella pneumoniae. The method in brief: as §1
Assay [6] has as its system Proteus vulgaris. The assay can be described thus: Tested in vitro for antibacterial activity against Proteus volgaris. The method in brief:
as §1

For assay [7], the system named is Pseudomonas aeruginosa. The assay can be described thus: Tested in vitro for antibacterial activity against Pseudomonas aeruginosa. The method in brief: as §1
Assay [8] deals with Staphylococcus aureus. Briefly: Tested in vitro for antibacterial activity against Staphylococcus aureus. The method in brief: as §1
Assay [9] concerns Alternaria solani. The assay can be described thus: Tested for antifungal activity against Alternaria solani.
Assay [10] deals with Aureobasidium pullulans. Briefly: Tested for antifungal activity against Pullaria pullulans.

One may read the MIC as the least concentration at which growth counts as inhibited. A low value points to greater potency.

Each structure is given as a SMILES string. In brackets after ≈: the same amount, converted by molar mass. Some results are limits rather than exact numbers.

`CC1=CC(=O)[C@@]2(O[C@@H]2C(=O)CC(C)C)C(=O)N1C`: the MIC is greater than 100 µg/mL in assay [1]; 50 µg/mL (≈ 199 µM) in [2]; 100 µg/mL (≈ 398 µM) in assay [3]; 100 µg/mL (≈ 398 µM) in assay [4]; 50 µg/mL (≈ 199 µM) in assay [5]; 6.3 µg/mL (≈ 25.1 µM) in assay [6]. The MIC in assay [7] is greater than 100 µg/mL; in assay [8], 12.5 µg/mL (≈ 49.7 µM); in assay [9] it was 6.3 µg/mL (≈ 25.1 µM).
For the molecule `CC(=O)[C@H]1O[C@@]12C(=O)C=C(C)NC2=O`, the MIC in assay [1] was greater than 100 µg/mL; in [2] it was greater than 100 µg/mL; in assay [3], greater than 100 µg/mL; in [4], 50 µg/mL (≈ 256 µM); in assay [5] it was greater than 100 µg/mL; in assay [6], greater than 100 µg/mL. For the same molecule, the MIC is 50 µg/mL (≈ 256 µM) in assay [7], 100 µg/mL (≈ 512 µM) in assay [8], greater than 100 µg/mL in [9] and greater than 100 µg/mL in assay [10].
As to `CC1=CC(=O)[C@@]2(O[C@H]2C(=O)CC(C)C)C(=O)N1`, the minimal inhibitory concentration (MIC) was 100 µg/mL (≈ 421 µM) in assay [1]; greater than 100 µg/mL in assay [2]; 50 µg/mL (≈ 211 µM) in assay [3]; 50 µg/mL (≈ 211 µM) in assay [4]; 6.3 µg/mL (≈ 26.6 µM) in assay [5]; 6.3 µg/mL (≈ 26.6 µM) in assay [6]. For the same molecule, the MIC in assay [7] was greater than 100 µg/mL; in assay [8], 6.3 µg/mL (≈ 26.6 µM); in assay [9] it was 50 µg/mL (≈ 211 µM).
Regarding `CC(C)CC(=O)C1OC12C(=O)CC(C)(C)CC2=O` (stereo unspecified), the MIC is 25 µg/mL (≈ 99.1 µM) in assay [1]; 25 µg/mL (≈ 99.1 µM) in assay [2]; 50 µg/mL (≈ 198 µM) in assay [3]; greater than 100 µg/mL in assay [4]; 50 µg/mL (≈ 198 µM) in assay [5]; 50 µg/mL (≈ 198 µM) in assay [6]. Besides, the MIC in assay [7] came to 50 µg/mL (≈ 198 µM); in assay [8], 25 µg/mL (≈ 99.1 µM); in [9], 3.1 µg/mL (≈ 12.3 µM); in assay [10] it was 6.3 µg/mL (≈ 25 µM).
Take `CC1=CC(=O)[C@@]2(O[C@H]2C(=O)CC(C)C)C(=O)N1C`: the MIC in assay [1] was greater than 100 µg/mL; in assay [2] it was greater than 100 µg/mL; in [3], 100 µg/mL (≈ 398 µM); in assay [4] it was greater than 100 µg/mL; in assay [5], 100 µg/mL (≈ 398 µM); in assay [6] it was 12.5 µg/mL (≈ 49.7 µM). For the same molecule, the MIC in assay [7] was greater than 100 µg/mL; in assay [8], 25 µg/mL (≈ 99.5 µM); in [9], 12.5 µg/mL (≈ 49.7 µM).
In the case of `CC1=CC(=O)C2(OC2C(=O)CC(C)C)C(=O)N1` (stereo unspecified), the minimum inhibitory concentration (MIC) is 100 µg/mL (≈ 421 µM) in assay [1]; greater than 100 µg/mL in [2]; 33.9 µg/mL (≈ 143 µM) in assay [3]; 50 µg/mL (≈ 211 µM) in assay [4]; 4.7 µg/mL (≈ 19.8 µM) in assay [5]; 4.7 µg/mL (≈ 19.8 µM) in [6]. Further, the MIC in [7] was greater than 100 µg/mL; in assay [8] it was 4.7 µg/mL (≈ 19.8 µM); in [9], 100 µg/mL (≈ 421 µM); in assay [10] it was greater than 100 µg/mL.
`CCCCCCCCCC(=O)[C@@H]1O[C@@]12C(=O)C=C(C)NC2=O`: the MIC was 1.6 µg/mL (≈ 5.21 µM) in [2]; 0.8 µg/mL (≈ 2.6 µM) in assay [3]; greater than 100 µg/mL in assay [4]; greater than 100 µg/mL in assay [5]; 0.8 µg/mL (≈ 2.6 µM) in assay [8]; 0.2 µg/mL (≈ 0.651 µM) in assay [9]. Further, in [10], the MIC is 0.2 µg/mL (≈ 0.651 µM).
In the case of `CCCCCCCCCC(=O)[C@H]1O[C@@]12C(=O)C=C(C)NC2=O`, the minimal inhibitory concentration (MIC) in assay [2] was 0.2 µg/mL (≈ 0.651 µM); in assay [3] it was 3.1 µg/mL (≈ 10.1 µM); in [4], greater than 100 µg/mL; in assay [5] it was greater than 100 µg/mL; in assay [6], 12.5 µg/mL (≈ 40.7 µM); in assay [8], 0.4 µg/mL (≈ 1.3 µM). Also, the MIC in assay [9] and in [10] was 0.2 µg/mL (≈ 0.651 µM) in each case.
For the molecule `CC(=O)[C@@H]1O[C@@]12C(=O)C=C(C)NC2=O`, the MIC in assay [1], in [2], in assay [3], in [4], in [5] and in [6] was greater than 100 µg/mL each time. Further, the MIC in assay [7], in assay [8], in [9] and in [10] was greater than 100 µg/mL each time.
With `CC1=CC(=O)[C@@]2(O[C@@H]2C(=O)CC(C)C)C(=O)N1`, the MIC is greater than 100 µg/mL in [1]; greater than 100 µg/mL in assay [2]; 50 µg/mL (≈ 211 µM) in [3]; 50 µg/mL (≈ 211 µM) in [4]; 6.3 µg/mL (≈ 26.6 µM) in assay [5]; 3.1 µg/mL (≈ 13.1 µM) in assay [6]. Also, the values for the MIC in [7], in [8] and in assay [9] were greater than 100 µg/mL, 6.3 µg/mL (≈ 26.6 µM) and 25 µg/mL (≈ 105 µM), respectively.
